Assay results as given in ChEMBL document CHEMBL1287758, “Synthesis of D- and L-tyrosine-chlorambucil analogs active against breast cancer cell lines” (Bioorg Med Chem Lett, 2010).

Legend:
Assay type in all cases: functional, cell-based; call rule not given here
[1] = system: MDA-MB-231; experiment: Cytotoxicity against estrogen receptor-negative human MDA-MB-231 cells by MTT assay
Method in brief: (§1)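 MTT read-out after 72 h continuous exposure of human breast cancer cells to compound. Each assay run in duplicate; IC50 taken from three independent experiments and reported as mean SEM. Chlorambucil served as positive control.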

[2] = system: MCF7; experiment: Cytotoxicity against estrogen receptor-positive human MCF7 cells by MTT assay; method in brief: as §1
[3] = Cytotoxicity against estrogen receptor-negative human MDA-MB-436 cells by MTT assay; method in brief: as §1
[4] = system: MDA-MB-468; experiment: Cytotoxicity against estrogen receptor-negative human MDA-MB-468 cells by MTT assay; method in brief: as §1
[5] = Homo sapiens, MCF7, read-out: IC50
[6] = Homo sapiens, MDA-MB-231, read-out: IC50
[7] = Homo sapiens, MDA-MB-436, read-out: IC50
[8] = Homo sapiens, MDA-MB-468, read-out: IC50

## COC(=O)[C@H](Cc1ccc(O)cc1)NC(=O)CCCCCCCCCCNC(=O)CCCc1ccc(N(CCCl)CCCl)cc1
[1]; mda-mb-231
  IC50: Not Active
[2]; [5]
  IC50: 67.9 µM
[3]; mda-mb-436
  IC50: Not Active
[4]; mda-mb-468
  IC50: Not Active

## O=C(CCCc1ccc(N(CCCl)CCCl)cc1)NCCCCCCCCCCC(=O)N[C@H](CO)Cc1ccc(O)cc1
[1]; mda-mb-231
  IC50: Not Active
[2]; [5]
  IC50: 19.4 µM
[3]; mda-mb-436
  IC50: Not Active
[4]; mda-mb-468
  IC50: Not Active

## COC(=O)[C@@H](Cc1ccc(O)cc1)NC(=O)CCCCCCCCCCNC(=O)CCCc1ccc(N(CCCl)CCCl)cc1
[1]; mda-mb-231
  IC50: Not Active
[2]; mcf7
  IC50: Not Active

## O=C(CCCc1ccc(N(CCCl)CCCl)cc1)NCCCCCCCCCCC(=O)N[C@@H](CO)Cc1ccc(O)cc1
[1]; mda-mb-231
  IC50: Not Active
[2]; [5]
  IC50: 16.3 µM

## O=C(CCCc1ccc(N(CCCl)CCCl)cc1)NCCCCCC(=O)N[C@@H](CO)Cc1ccc(O)cc1
[2]; [5]
  IC50: 67 µM

## COC(=O)[C@H](Cc1ccc(O)cc1)NC(=O)CCCc1ccc(N(CCCl)CCCl)cc1
[1]; [6]
  IC50: 37.8 µM
[2]; [5]
  IC50: 31.9 µM
[3]; [7]
  IC50: 15.4 µM
[4]; [8]
  IC50: 62.5 µM

## O=C(CCCc1ccc(N(CCCl)CCCl)cc1)N[C@H](CO)Cc1ccc(O)cc1
[1]; [6]
  IC50: 39.6 µM
[2]; [5]
  IC50: 34.1 µM
[3]; [7]
  IC50: 24.4 µM
[4]; [8]
  IC50: 55.1 µM

## COC(=O)[C@H](Cc1ccc(O)cc1)NC(=O)CCCCCNC(=O)CCCc1ccc(N(CCCl)CCCl)cc1
[1]; [6]
  IC50: 36.8 µM
[2]; [5]
  IC50: 25.4 µM
[3]; [7]
  IC50: 15 µM
[4]; [8]
  IC50: 59 µM

## O=C(CCCc1ccc(N(CCCl)CCCl)cc1)NCCCCCC(=O)N[C@H](CO)Cc1ccc(O)cc1
[1]; [6]
  IC50: 55.1 µM
[2]; [5]
  IC50: 62.2 µM
[3]; [7]
  IC50: 28.9 µM
[4]; [8]
  IC50: 77.3 µM

## COC(=O)[C@@H](Cc1ccc(O)cc1)NC(=O)CCCc1ccc(N(CCCl)CCCl)cc1
[1]; [6]
  IC50: 47.2 µM
[2]; [5]
  IC50: 50 µM

## O=C(CCCc1ccc(N(CCCl)CCCl)cc1)N[C@@H](CO)Cc1ccc(O)cc1
[1]; [6]
  IC50: 29.8 µM
[2]; [5]
  IC50: 31.4 µM

## COC(=O)[C@@H](Cc1ccc(O)cc1)NC(=O)CCCCCNC(=O)CCCc1ccc(N(CCCl)CCCl)cc1
[2]; [5]
  IC50: 152 µM

## O=C(O)CCCc1ccc(N(CCCl)CCCl)cc1 [CHLORAMBUCIL]
[1]; [6]
  IC50: 137 µM
[2]; [5]
  IC50: 130 µM
[3]; [7]
  IC50: 132 µM
[4]; [8]
  IC50: 147 µM
